pIC50: −log10 of the molar value. The source made the active and inactive calls. The calls are words filed in the database; no cut-off is given here.

The values that follow come from ChEMBL document CHEMBL3352550, “Discovery and optimization of 4,5-diarylisoxazoles as potent dual inhibitors of pyruvate dehydrogenase kinase and heat shock protein 90” (J Med Chem, 2014).

Data set [1] concerns NCI-H1299. Kind of data set: Increase in oxygen consumption rate/extracellular acidification rate ratio in human NCI-H1299 cells at incubated for 12 hrs. Type of data set: functional, cell-based.
The test system of data set [2] is NCI-H1299. Kind of data set: Reduction in oxygen consumption rate in human NCI-H1299 cells incubated for 12 hrs. Type of data set: functional, cell-based. A digest of the protocol: (§1)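 Cells pre-treated with varying concentrations of compound for 12 h, then oxygen consumption rate and extracellular acidification rate measured on an XF96 extracellular flux analyzer; ECAR/OCR ratio calculated from these readings.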

The test system of data set [3] is NCI-H1299. Nature of the data set: Increase in oxygen consumption rate in human NCI-H1299 cells at 10 mM incubated for 12 hrs. Format: functional, cell-based. A digest of the protocol: (§2)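 NCI-H1299 cells were pre-treated with compound for 12 h, then oxygen consumption rate and extracellular acidification rate were read on an XF96 extracellular flux analyzer.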

Data set [4] deals with T1, [Pyruvate dehydrogenase (acetyl-transferring)] kinase isozyme 1, mitochondrial (Homo sapiens, UniProt Q15118). As to conditions: NCI-H1299, 10 mM.
T1 sequence (Q15118 whole entry): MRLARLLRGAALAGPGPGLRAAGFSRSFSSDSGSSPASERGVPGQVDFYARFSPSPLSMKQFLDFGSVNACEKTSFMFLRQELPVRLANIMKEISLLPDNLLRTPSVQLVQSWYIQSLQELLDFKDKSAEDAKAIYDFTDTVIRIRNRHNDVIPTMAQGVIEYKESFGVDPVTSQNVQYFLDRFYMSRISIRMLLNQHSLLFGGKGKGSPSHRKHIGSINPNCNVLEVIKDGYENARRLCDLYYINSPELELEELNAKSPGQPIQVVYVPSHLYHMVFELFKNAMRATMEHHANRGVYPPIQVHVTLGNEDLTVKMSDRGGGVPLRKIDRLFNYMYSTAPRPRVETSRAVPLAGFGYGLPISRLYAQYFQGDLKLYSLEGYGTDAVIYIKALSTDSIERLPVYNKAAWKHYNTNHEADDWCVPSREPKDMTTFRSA
In data set [5] the test system is NCI-H1299. Kind of data set: Reduction in extracellular acidification rate in human NCI-H1299 cells at 10 mM incubated for 12 hrs. Format: functional, cell-based. The essentials: as §2
The test system of data set [6] is NCI-H1299. Kind of data set: Increase in oxygen consumption rate/extracellular acidification rate ratio in human NCI-H1299 cells at 10 uM incubated for 12 hrs. Format: functional, cell-based.
Data set [7] concerns the target [Pyruvate dehydrogenase (acetyl-transferring)] kinase isozyme 4, mitochondrial (Homo sapiens, UniProt Q16654). Nature of the data set: Inhibition of recombinant PDHK4 (unknown origin) expressed in Escherichia coli incubated for 1 hr by ELISA. In general terms: ELISA stands for enzyme-linked immunosorbent assay.
Data set [8] addresses T2, [Pyruvate dehydrogenase (acetyl-transferring)] kinase isozyme 3, mitochondrial (Homo sapiens, UniProt Q15120). Kind of data set: Inhibition of recombinant PDHK3 (unknown origin) expressed in Escherichia coli incubated for 1 hr by ELISA.
Data set [9] is described as follows: Efflux ratio in human Caco2 cells. Particulars: Caco-2. On the technique in general: Caco-2 cells form a polarised layer with tight junctions and transporters.
Data set [10] deals with T3, Heat shock protein HSP90 (Homo sapiens, UniProt P07900+P08238). Kind of data set: Inhibition of geldanamycin-BODIPY binding to full-length HSP90 (unknown origin) by fluorescence polarization based competition assay. Type of data set: protein assay. A digest of the protocol: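 Fluorescence polarization competition using full-length HSP90 and geldanamycin-BODIPY as probe.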
For orientation: Fluorescence polarisation rises when a labelled molecule tumbles more slowly, as on binding a larger partner.

Data set [11] deals with NCI-H1299. Kind of data set: Reduction in extracellular acidification rate in human NCI-H1299 cells at 10 uM incubated for 12 hrs. Format: functional, cell-based. A digest of the protocol:
as §1

For data set [12], the target named is T3, Heat shock protein HSP90. Nature of the data set: Inhibition of HSP90 in human NCI-H1299 cells assessed as reduction in c-MET protein levels at 10 uM incubated for 12 hrs by immunoblotting method. Format: cell-based. The essentials: (§3)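 NCI-H1299 cells were treated for 12 h and lysed in RIPA buffer with protease inhibitors. Equal protein was loaded per lane, run on a gel and transferred to nitrocellulose. Membranes were blocked in TBST with 3% BSA for 1 h at room temperature, then probed with primary antibody for 2 h and secondary antibody for 1 h, both at room temperature. Bands were detected by ECL.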

Data set [13] has as its target T1, [Pyruvate dehydrogenase (acetyl-transferring)] kinase isozyme 1, mitochondrial. Kind of data set: Inhibition of recombinant PDHK1 (unknown origin) expressed in Escherichia coli incubated for 1 hr by ELISA.
Data set [14] in a line: Apparent permeability from basolateral to apical side in human Caco2 cells. Particulars: Caco-2.
Data set [15] addresses T1, [Pyruvate dehydrogenase (acetyl-transferring)] kinase isozyme 1, mitochondrial. Kind of data set: Inhibition of recombinant PDHK1 (unknown origin) expressed in Escherichia coli at 10 uM incubated for 1 hr by ELISA. A digest of the protocol: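 Recombinant His6-SUMO-PDHK1 was expressed in E. coli and purified on nickel resin. It was used at 0.25 µg/well on immobilized PDHA1 substrate (0.5 µg/well) with 10 µM ATP in 50 mM HEPES, 10 mM MgCl2 and 1 mM EGTA. Compounds were screened at 10 µM and percent inhibition was recorded. Detection used anti-p-PDHA1(S293) for 1 h and HRP secondary antibody for 1 h, then o-phenylenediamine, read at OD490.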

Data set [16] in a line: Apparent permeability from apical to basolateral side in human Caco2 cells. As to conditions: Caco-2.
Data set [17] concerns NCI-H1299. Kind of data set: Increase in ROS production in human NCI-H1299 cells at incubated for 12 hrs by DCFH-DA staining based fluorescence assay. Format: functional, cell-based. The essentials:
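Cells loaded with 5 µmol/L DCFH-DA in fresh medium for 30 min after compound treatment, washed with PBS, and intracellular ROS read as fluorescence intensity by flow cytometry.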

Data set [18] has as its target T3, Heat shock protein HSP90. Kind of data set: Inhibition of HSP90 in human NCI-H1299 cells assessed as reduction in AKT protein levels at 10 uM incubated for 12 hrs by immunoblotting method. Type of data set: cell-based. A digest of the protocol:
as §3

The target in data set [19] is T3, Heat shock protein HSP90. Nature of the data set: Inhibition of HSP90 in human NCI-H1299 cells assessed as reduction in HER2 protein levels at 10 uM incubated for 12 hrs by immunoblotting method. Type of data set: cell-based. A digest of the protocol:
as §3

The target of data set [20] is T1, [Pyruvate dehydrogenase (acetyl-transferring)] kinase isozyme 1, mitochondrial. As to conditions: NCI-H1299, 10 uM.
Data set [21] has as its target T3, Heat shock protein HSP90. Nature of the data set: Inhibition of HSP90 in human NCI-H1299 cells assessed as increase in HSP70 protein levels at 10 uM incubated for 12 hrs by immunoblotting method. Type of data set: cell-based. A digest of the protocol:
as §3

Data set [22] deals with NCI-H1299. Kind of data set: Antiproliferative activity against human NCI-H1299 cells after 72 hrs by CCK8 assay. Format: functional, cell-based. The essentials:
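NCI-H1299 cells seeded at 3000 per well; test compound at a range of concentrations added the next day, vehicle DMSO as control; proliferation read by CCK8 kit after 72 h; IC50 derived from dose–response.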

For data set [23], the target named is [Pyruvate dehydrogenase (acetyl-transferring)] kinase isozyme 2, mitochondrial (Homo sapiens, UniProt Q15119). Kind of data set: Inhibition of recombinant PDHK2 (unknown origin) expressed in Escherichia coli incubated for 1 hr by ELISA.
In data set [24] the test system is NCI-H1299. Nature of the data set: Reduction in oxygen consumption rate in human NCI-H1299 cells at 10 uM incubated for 12 hrs. Format: functional, cell-based. A digest of the protocol: as §1
The target in data set [25] is T1, [Pyruvate dehydrogenase (acetyl-transferring)] kinase isozyme 1, mitochondrial. Kind of data set: Inhibition of PDHK1 (unknown origin).
The target in data set [26] is T2, [Pyruvate dehydrogenase (acetyl-transferring)] kinase isozyme 3, mitochondrial. Nature of the data set: Inhibition of PDHK3 (unknown origin). The essentials: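 PDHK3 was expressed in E. coli as a His6-SUMO fusion and purified on nickel resin. The substrate was His6-SUMO-PDHA1, immobilized at 0.5 µg/well, with enzyme at 0.25 µg/well and 10 µM ATP in 50 mM HEPES, 10 mM MgCl2 and 1 mM EGTA. Phosphorylation was detected with anti-p-PDHA1(S293) for 1 h, then HRP secondary antibody for 1 h. Colour was developed with o-phenylenediamine and read at OD490. IC50 came from a four-parameter fit.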

T2 sequence (Q15120 whole entry): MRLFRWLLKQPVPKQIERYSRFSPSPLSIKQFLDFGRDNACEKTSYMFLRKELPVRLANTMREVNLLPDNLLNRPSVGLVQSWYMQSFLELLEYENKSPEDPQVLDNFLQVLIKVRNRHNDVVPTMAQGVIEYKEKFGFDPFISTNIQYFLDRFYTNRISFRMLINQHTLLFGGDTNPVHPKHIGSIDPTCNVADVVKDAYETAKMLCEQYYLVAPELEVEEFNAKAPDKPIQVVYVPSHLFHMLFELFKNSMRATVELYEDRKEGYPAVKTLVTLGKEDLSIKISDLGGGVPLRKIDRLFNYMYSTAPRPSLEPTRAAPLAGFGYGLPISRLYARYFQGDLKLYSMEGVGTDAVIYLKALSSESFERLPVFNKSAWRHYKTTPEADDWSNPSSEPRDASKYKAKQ
[Pyruvate dehydrogenase (acetyl-transferring)] kinase isozyme 4, mitochondrial, sequence (Q16654 whole entry): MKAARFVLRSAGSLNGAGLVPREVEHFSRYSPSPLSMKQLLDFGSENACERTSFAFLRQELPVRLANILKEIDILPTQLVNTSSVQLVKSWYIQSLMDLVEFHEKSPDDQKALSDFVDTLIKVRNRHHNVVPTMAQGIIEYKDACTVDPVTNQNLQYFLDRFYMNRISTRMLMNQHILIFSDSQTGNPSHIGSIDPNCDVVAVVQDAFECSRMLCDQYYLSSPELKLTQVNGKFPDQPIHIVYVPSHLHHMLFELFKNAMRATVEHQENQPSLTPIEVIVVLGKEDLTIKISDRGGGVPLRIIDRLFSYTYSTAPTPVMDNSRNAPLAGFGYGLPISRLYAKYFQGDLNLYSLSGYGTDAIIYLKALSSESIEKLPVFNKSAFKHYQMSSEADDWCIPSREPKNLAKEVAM

For `CC1(C)CC(=O)c2c(C(F)(F)F)nn(-c3ccc(C(N)=O)c(N[C@H]4CC[C@H](O)CC4)c3)c2C1`, the result in the data set on NCI-H1299 [1] was inactive.

For the molecule `CO[C@H]1/C=C\C=C(/C)C(=O)NC2=CC(=O)C(NCCN(C)C)=C(C[C@@H](C)C[C@H](OC)[C@H](O)[C@@H](C)/C=C(\C)[C@@H]1OC(N)=O)C2=O`, the inhibition (commonly the relative decrease from the control value, in per cent) in the data set with NCI-H1299 [2] is “Active”.

For `CC(C)c1cc(-c2n[nH]c(=O)n2-c2ccc3c(ccn3C)c2)c(O)cc1O`, the outcome in the data set on NCI-H1299 [1] was inactive.

As to `O=C(O)C(Cl)Cl`, the inhibition entry (with NCI-H1299 [3]; in data set [4]; with NCI-H1299 [5]) was “Active” each time.

Regarding `COc1ccccc1N1CCN(C(=O)/C=C/c2noc(-c3cc(Cl)c(O)cc3O)c2-c2ccc(O)cc2)CC1`, the result in the data set with NCI-H1299 [6] and with NCI-H1299 [17] was Active. The pIC50 (in general, −log10 of the IC50, conventionally taken in molar units) in data set [7] was 5.76; in data set [8] it was 5.27; in data set [13], 6.22; in the data set with NCI-H1299 [22] (NCI-H1299, 72 h), 5.04; in data set [23], 5.95. The efflux ratio (usually a quotient of directional permeabilities that is used to spot active efflux) in data set [9] came out at 1.38. Moreover, the IC50 (usually the concentration at which inhibition is half-maximal) at Heat shock protein HSP90 [10] was found to be 0.512 µM. Also, the inhibition result (in the data set on NCI-H1299 [11]; on Heat shock protein HSP90 [12]; on Heat shock protein HSP90 [18]; on Heat shock protein HSP90 [19]; in data set [20]; at Heat shock protein HSP90 [21]) was “Active” in each case. Further, the inhibition entry in the data set with NCI-H1299 [24] was “Active”. Further, the apparent permeability from basolateral to apical (Papp B→A) (commonly how fast a substance crosses the layer from the basolateral side) in [14] was 15.5 ×10⁻⁶ cm/s. Further, the inhibition is over 50% in data set [15] and “Dose-dependent effect” with NCI-H1299 [22]. Moreover, the Papp A→B (in general, how fast a substance crosses the layer from the apical side) in [16] turned out to be 11.2 ×10⁻⁶ cm/s.

`CC(C)NCCCn1c(Sc2cc3c(cc2I)OCO3)nc2c(N)ncnc21`: the inhibition result in the data set on NCI-H1299 [2] was “Active”.

For `COc1c(C)cnc(Cn2cnc3c(Cl)nc(N)nc32)c1C`, the inhibition result in the data set on NCI-H1299 [2] is “Active”.

As to `C[C@@H]1C[C@H]2O[C@@H]2/C=C\C=C\C(=O)Cc2c(Cl)c(O)cc(O)c2C(=O)O1` [RADICICOL], the pIC50 was 3.40 in [25] and 3.64 in [26].
